In ChEMBL document CHEMBL1125251, “4'-Hydroxy-3-methoxyflavones with potent antipicornavirus activity” (J Med Chem, 1991):
In brackets after ≈: the same amount, converted by molar mass. Activity calls are given as the source filed them. The calls are words filed in the database; no cut-off is given here.

Tests used:
Enterovirus C [1] = assay: The ratio of the poliovirus viral titer of the virus control (reduction factor) to the viral titer in the presence of the maximal non-toxic dose (RF MNTD); type: functional
Outline: (§1)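 Poliovirus type 1 Brunhilde 1A/S3 in Vero monolayers. Serial 10-fold virus dilutions adsorbed 1 h at 37 °C, then serial 2-fold compound dilutions were added. Incubated at 37 °C and scored for CPE by light microscopy, with a 3-day readout. Titer reduction is control/treated TCD50/mL. ED99 is the minimum concentration inhibiting 99% of virus. Virus, cell and compound controls were included.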

Enterovirus C [2] = assay: Minimal dose which produces titer reduction at 10 ug/mL (mD RF10e3); type: functional
Enterovirus C [3] = assay: Minimum drug concentration at which 99% of the polio virus is inhibited; type: functional; outline: as §1
Enterovirus C [4] = assay: Maximal non-toxic dose (MNTD) that shows antiviral activity.; type: functional
Outline: (§2)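 End-point titration. Poliovirus type 1 Brunhilde was run in Vero cells at 37 °C with a 3-day read. Rhinovirus 15 was run in human skin fibroblasts at 33 °C with a 7-day read. Monolayers got serial 10-fold virus dilutions and adsorbed 1 h at 37 °C, then serial 2-fold compound dilutions (DMSO stock in maintenance medium). CPE was read by light microscopy. RF = control titer (TCD50/mL) / titer at maximal nontoxic dose.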

[5] = Cytotoxic dose at which 50% growth of normal cells is inhibited; type: cell-based; details: chlorocebus sabaeus, Vero cells; read-out: CyD50
Outline: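 Cell-growth cytotoxicity in Vero cells or human skin fibroblasts. Serial 2-fold dilutions in M-199 with 6% newborn calf serum were added in quadruplicate to 10⁶ cells and held 6 days at 37 °C. Cells were trypsinized, counted and reseeded with compound, repeated five times. Generation time was calculated per concentration. CyD50 = lowest concentration at least doubling generation time versus untreated cells.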

Rattus norvegicus [6] = organism: Rattus norvegicus; assay: Compound was evaluated for the mutagenicity by calculating number of revertants using Salmonella Typhimurium strain TA 98 (2.5 mg/plate) with S9 mix from rat liver; type: functional
Outline: (§3)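 Ames plate incorporation assay with Salmonella typhimurium TA 98 or TA 100, with or without rat liver S9 (20 µL S9 per plate). S9 came from male Wistar rats induced with phenobarbital (0.1% in drinking water) plus β-naphthoflavone (80 mg/kg ip on day 5 in corn oil), fasted 24 h and killed on day 7. Revertants per plate counted on duplicate plates per dose.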

Rattus norvegicus [7] = organism: Rattus norvegicus; assay: Mutagenicity evaluated by calculating number of revertants using Salmonella Typhimurium strain TA 100 (0.25 mg/plate) with S9 mix from rat liver; type: functional; outline: as §3
Rattus norvegicus [8] = organism: Rattus norvegicus; assay: Mutagenicity evaluated by calculating number of revertants using Salmonella Typhimurium strain TA 100 (0.25 mg/plate) without S9 mix from rat liver according to the plate incorporation assay.; type: functional
Outline: (§4)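 Ames plate incorporation assay with Salmonella typhimurium TA98 or TA100, without S9, at 0.25 mg/plate. Revertants per plate were counted on duplicate plates per dose. Quercetin was the standard mutagen.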

Rattus norvegicus [9] = organism: Rattus norvegicus; assay: Mutagenicity evaluated by calculating number of revertants using Salmonella Typhimurium strain TA 100 (2.5 mg/plate) with S9 mix from rat liver; type: functional; outline: as §3
Rattus norvegicus [10] = organism: Rattus norvegicus; assay: Mutagenicity evaluated by calculating number of revertants using Salmonella Typhimurium strain TA 100 (2.5 mg/plate) without S9 mix from rat liver; type: functional; outline: as §3
Rattus norvegicus [11] = organism: Rattus norvegicus; assay: Mutagenicity evaluated by calculating number of revertants using Salmonella Typhimurium strain TA 98 (0.25 mg/plate) without S9 mix from rat liver; type: functional; outline: as §4
Rattus norvegicus [12] = organism: Rattus norvegicus; assay: Mutagenicity evaluated by calculating number of revertants using Salmonella Typhimurium strain TA 98 (2.5 mg/plate) without S9 mix from rat liver according to the plate incorporation assay.; type: functional; outline: as §3
Rattus norvegicus [13] = organism: Rattus norvegicus; assay: Compound was evaluated for the mutagenicity by calculating number of revertants using Salmonella Typhimurium strain TA 98 (0.25 mg/plate) with S9 mix from rat liver; type: functional; outline: as §3
Human rhinovirus sp. [14] = assay: Minimum drug concentration at which 99% of the rhino virus is inhibited.; type: functional
Outline: (§5)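 End-point titration with rhinovirus type 15 on human skin fibroblast monolayers. Cells were infected with serial 10-fold virus dilutions and allowed 1 h adsorption at 37 °C. Serial 2-fold compound dilutions were then added and plates incubated at 33 °C. CPE was read daily by light microscopy for at least 1 week, titres as TCD50/mL. ED99 = minimum concentration inhibiting 99% of virus.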

Human rhinovirus sp. [15] = assay: Antirhinovirus activity against rhinovirus serotype 15 which were grown on Ohio HeLa cells; type: functional
Human rhinovirus sp. [16] = assay: Antirhinovirus activity against rhinovirus serotype 2 which were grown on Ohio HeLa cells; type: functional
Human rhinovirus sp. [17] = assay: Antirhinovirus activity against rhinovirus serotype 29 which were grown on Ohio HeLa cells; type: functional
Human rhinovirus sp. [18] = assay: Antirhinovirus activity against rhinovirus serotype 39 which were grown on Ohio HeLa cells; type: functional
Human rhinovirus sp. [19] = assay: Antirhinovirus activity against rhinovirus serotype 41 which were grown on Ohio HeLa cells; type: functional
Human rhinovirus sp. [20] = assay: Antirhinovirus activity against rhinovirus serotype 63 which were grown on Ohio HeLa cells; type: functional
Human rhinovirus sp. [21] = assay: Antirhinovirus activity against rhinovirus serotype 85 which were grown on Ohio HeLa cells; type: functional
Human rhinovirus sp. [22] = assay: Antirhinovirus activity against rhinovirus serotype 89 which were grown on Ohio HeLa cells; type: functional
Human rhinovirus sp. [23] = assay: Antirhinovirus activity against rhinovirus serotype 9 which were grown on Ohio HeLa cells; type: functional
[24] = Therapeutic Index measured as the ratio of CyD50(polio) / ED99(polio) values; type: organism-based; details: enterovirus c; read-out: Therapeutic index 99
Outline: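 TI99 = CyD50/ED99 for poliovirus. ED99 came from end-point titration in Vero cells at 37 °C over 3 days. CyD50 came from Vero cell growth: 10⁶ cells were given serial 2-fold compound dilutions in quadruplicate for 6 days at 37 °C, then trypsinized, counted and reseeded, repeated five times. Generation time was calculated per concentration.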

[25] = Therapeutic Index measured as the ratio of CyD50 (rhino) / ED99 (rhino) values.; details: read-out: Therapeutic index 99
Outline: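 TI99 = CyD50/ED99 for rhinovirus 15. ED99 came from end-point titration in human skin fibroblasts at 33 °C over 7 days. CyD50 came from fibroblast growth: 10⁶ cells were given serial 2-fold compound dilutions in quadruplicate for 6 days at 37 °C, then counted and reseeded, repeated five times. Generation time was calculated per concentration.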

Human rhinovirus sp. [26] = assay: Antirhinovirus activity against rhinovirus serotype 14 which were grown on Ohio HeLa cells; type: functional
Human rhinovirus sp. [27] = assay: Antirhinovirus activity against rhinovirus serotype 59 which were grown on Ohio HeLa cells; type: functional
Human rhinovirus sp. [28] = assay: Cytotoxic dose at which 50% growth of normal cells is inhibited against rhino virus infection.; type: functional
Outline: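 Human skin fibroblasts, 10⁶ cells per flask, given serial 2-fold dilutions in quadruplicate in M-199 with 6% newborn calf serum and held 6 days at 37 °C. Cells were trypsinized, counted in a chamber and reseeded with compound over five repeat cycles. CyD50 = lowest concentration at least doubling cell generation time relative to untreated control.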

Enterovirus C [29] = assay: Minimum drug concentration at which 99% of the polio virus is inhibited; NA= Not active; type: functional, organism-based; outline: as §1
Human rhinovirus sp. [30] = assay: Antirhinovirus activity against rhinovirus serotype 70 which were grown on Ohio HeLa cells; type: functional
Human rhinovirus sp. [31] = assay: Minimum drug concentration at which 99% of the rhino virus is inhibited; NA= not active; type: functional, organism-based; outline: as §5
Enterovirus C [32] = assay: The ratio of the viral titer of the virus control (reduction factor) to the viral titer in the presence of the maximal non-toxic dose (RF MNTD) of the compound; type: functional; outline: as §2

Compound | Reduction factor (Enterovirus C [1]) | Minimal dose (Enterovirus C [2]) [µg/mL] | ED99 (Enterovirus C [3]) [µg/mL] | Max non-toxic dose (Enterovirus C [4]) [µg/mL] | CC50 [5] [µg/mL] | MIC50 (Human rhinovirus sp. [15]) [µg/mL] | MIC50 (Human rhinovirus sp. [16]) [µg/mL] | MIC50 (Human rhinovirus sp. [17]) [µg/mL] | MIC50 (Human rhinovirus sp. [18]) [µg/mL] | MIC50 (Human rhinovirus sp. [19]) [µg/mL] | MIC50 (Human rhinovirus sp. [22]) [µg/mL] | MIC50 (Human rhinovirus sp. [23]) [µg/mL] | selectivity ratio [24] | MIC50 (Human rhinovirus sp. [26]) [µg/mL] | MIC50 (Human rhinovirus sp. [27]) [µg/mL] | CyD50 (Human rhinovirus sp. [28]) [µg/mL] | also measured
COc1c(-c2ccc(O)cc2)oc2cc(O)c(C)c(C)c2c1=O | 1000000 | <2.5 | 0.1 | >100 | > 100 | 0.088 (≈ 0.282 µM) | 0.044 (≈ 0.141 µM) | 0.078 (≈ 0.25 µM) | 0.088 (≈ 0.282 µM) | 0.088 (≈ 0.282 µM) | 0.5 (≈ 1.6 µM) | 0.156 (≈ 0.499 µM) | > 1000 | 0.072 (≈ 0.231 µM) | 0.016 (≈ 0.0512 µM) | 100 | Revertants/plate (Rattus norvegicus [6]): 9; Revertants/plate (Rattus norvegicus [7]): 103; Revertants/plate (Rattus norvegicus [8]): 110; Revertants/plate (Rattus norvegicus [9]): 94; Revertants/plate (Rattus norvegicus [10]): 85; Revertants/plate (Rattus norvegicus [11]): 12; Revertants/plate (Rattus norvegicus [12]): 10; Revertants/plate (Rattus norvegicus [13]): 20; ED99 (Human rhinovirus sp. [14]): 0.5 µg/mL; MIC50 (Human rhinovirus sp. [20]): 0.074 µg/mL (≈ 0.237 µM); MIC50 (Human rhinovirus sp. [21]): 0.076 µg/mL (≈ 0.243 µM); selectivity ratio [25]: > 200
COc1ccc(-c2oc3c(OC)cccc3c(=O)c2OC)cc1 | 1 | – | – | 100 | > 200 | – | – | – | – | – | – | – | – | – | – | – | ED99 (Enterovirus C [29]): inactive
N=C(N)N [GUANIDINE] | – | – | – | – | – | 438 (≈ 7410 µM) | > 64 | > 64 | 109 (≈ 1850 µM) | 1000 (≈ 16900 µM) | 1000 (≈ 16900 µM) | 375 (≈ 6350 µM) | – | 7 (≈ 118 µM) | 350 (≈ 5920 µM) | – | MIC50 (Human rhinovirus sp. [20]): 500 µg/mL (≈ 8460 µM); MIC50 (Human rhinovirus sp. [30]): 6 µg/mL (≈ 102 µM); MIC50 (Human rhinovirus sp. [21]): 750 µg/mL (≈ 12700 µM)
CCOc1c(-c2ccc(O)cc2)oc2cc(C)ccc2c1=O | 1 | – | >25 | 25 | 25 (≈ 84.4 µM) | – | – | – | – | – | – | – | < 1 | – | – | 25 | ED99 (Human rhinovirus sp. [31]): inactive
COc1c(-c2ccc(O)cc2)oc2ccc(N)cc2c1=O | – | 10 | 5 | 10 | 10 (≈ 35.3 µM) | – | – | – | – | – | – | – | 2 | – | – | – | Reduction factor (Enterovirus C [32]): 10000
O=c1c(O)c(-c2ccc(O)c(O)c2)oc2cc(O)cc(O)c12 [QUERCETIN] | – | – | – | – | – | – | – | – | – | – | – | – | – | – | – | – | Revertants/plate (Rattus norvegicus [8]): 589; Revertants/plate (Rattus norvegicus [11]): 1100
COc1cc(C)c2c(=O)c(OC)c(-c3ccc(O)cc3)oc2c1 | 100000 | 0.5 | 1 | 25 | 50 (≈ 160 µM) | 0.4 (≈ 1.28 µM) | 2.4 (≈ 7.68 µM) | 0.175 (≈ 0.56 µM) | 12 (≈ 38.4 µM) | 0.375 (≈ 1.2 µM) | 0.2 (≈ 0.64 µM) | 0.2 (≈ 0.64 µM) | 50 | 10.8 (≈ 34.6 µM) | 3 (≈ 9.61 µM) | 50 | ED99 (Human rhinovirus sp. [14]): 25 µg/mL; MIC50 (Human rhinovirus sp. [30]): 5 µg/mL (≈ 16 µM); selectivity ratio [25]: 2
COc1cc(-c2oc3cc(O)c(OC)c(O)c3c(=O)c2OC)ccc1O | 10000 | 1 | – | 10 | 1 (≈ 2.78 µM) | – | – | – | – | – | – | – | – | – | – | – | ED99 (Enterovirus C [29]): inactive
Cc1ccc2c(=O)c(OC(C)C)c(-c3ccc(O)cc3)oc2c1 | – | – | – | – | 2 (≈ 6.44 µM) | – | – | – | – | – | – | – | – | – | – | 2 | ED99 (Human rhinovirus sp. [31]): inactive
